Screening results from PubChem.
Hits are enriched below; roughly 1.5% of the tested compounds scored in any of these assays.
ZTA DNA inh = counter-screen for EBNA-1 inhibitors: inhibitors of Epstein-Barr virus ZTA; P03206; ZTA-DNA binding, fluorescence polarization; inhibition, % at 11 µM; 320,000 tested, 0.15% active; AID 2234; in the data active = inhibition above about 33%
CSN deneddyl inh = blocks human CSN-mediated cullin deneddylation; Q92905; Purified CSN, SCF-Nedd8-OG deneddylation, fluorescence polarization; inhibition, % at 12.5 µM; 360,000 tested, 0.38% active; AID 651999;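 active = pattern-corrected inhibition above about 35%, with an unprinted fluorescence ratio check between 0.5 and 1.5, limit read from the data, passing the limit was not always enough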;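 also: 0% = enzyme with substrate and 100% = substrate without enzyme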
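Material: purified human Csn5 enzyme expressed in HEK293T cells / Medium: Tris buffer pH 7.5, NaCl, DTT, Tween-20, trehalose, ovalbumin / Compound dosing: 12.5 µM single point / Schedule: 90 min incubation of compound, enzyme and substrate at room temperature / Signal: fluorescence polarization of the substrate / Control set: no-enzyme wells high, enzyme-with-substrate wells low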
Bfl-1 A1 inh = inhibitors of the anti-apoptotic protein A1, read as caspase activation. caspase activation, % (no concentration beside the values). MEF A1-2A-BIM cells, Caspase-Glo 3/7 luminescence, 3 h; percent of clofoctol response, vehicle zero. 330,000 tested, 0.066% active;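 active = over half of replicate activation scores above 10%, or exactly half above 10 with the replicate mean above 10; inconclusive = replicate mean below 10 yet half the replicates above 10; inactive = over half of replicates below 10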
LANA-H2B inh = blocks KSHV LANA binding to histone H2A/H2B. inhibition, % (test concentration not listed). cell-free LANA-H2A/H2B peptide, fluorescence polarization. 320,000 tested, 0.6% active. Q9QR71; in the data active = inhibition mostly above about 10%, no sharp cut-off; inactive = mostly below about 6.7%
HNF4A DNA FP = change in binding of human HNF4 alpha to DNA | HNF4a-FITC DNA binding, fluorescence polarization, 1 h | 360,000 tested, 0.3% active | activity change, % at 10 µM; in the data active = activity change above about 30%, passing the limit was not always enough
Target sequence (P41235 whole entry, looked up): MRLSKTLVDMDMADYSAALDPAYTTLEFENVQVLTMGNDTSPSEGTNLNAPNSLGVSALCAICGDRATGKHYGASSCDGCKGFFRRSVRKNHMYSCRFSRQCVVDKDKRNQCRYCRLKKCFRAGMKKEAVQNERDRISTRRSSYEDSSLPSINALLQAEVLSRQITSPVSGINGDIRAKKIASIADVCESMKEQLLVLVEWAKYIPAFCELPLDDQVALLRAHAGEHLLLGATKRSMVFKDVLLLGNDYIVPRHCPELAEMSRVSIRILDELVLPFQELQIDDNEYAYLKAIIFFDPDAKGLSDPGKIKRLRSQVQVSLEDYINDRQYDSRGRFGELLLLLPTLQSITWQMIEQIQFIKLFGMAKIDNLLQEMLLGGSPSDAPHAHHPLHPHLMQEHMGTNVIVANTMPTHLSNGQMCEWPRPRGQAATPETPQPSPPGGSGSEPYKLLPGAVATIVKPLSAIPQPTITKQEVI
EBNA-1 inh = blocks EBNA-1 binding to DNA. EBNA-1 DNA binding, fluorescence polarization. inhibition, % at 14.8 µM. 300,000 tested, 0.34% active. AID 1950; in the data active = inhibition above about 28%
Numbers without * were called inactive; ? = inconclusive; / = no result shown; + = active, no number; ! = not confirmed by another sample.

SMILES	ZTA DNA inh	CSN deneddyl inh	Bfl-1 A1 inh	LANA-H2B inh	HNF4A DNA FP	EBNA-1 inh
CCOC(=O)[C@]12CCCC=C1N(Cc1cccc3ccccc13)C(=O)[C@H](CC(=O)NCCCOC)C2	/	3	/	/	-1	/
CN(C(=O)CN1C(=O)S/C(=C\c2ccc(Cl)cc2)C1=O)C1CCS(=O)(=O)C1 (stereo not drawn)	16	-2	1	11*	-4	-13
CCCNC(=O)c1ccc2c(=O)c(O)c(-c3ccc(C)cc3)[nH]c2c1	6	5	0	-4	1	7
N#CCSc1ncnc2sc3c(c12)CCC3	-11	38*	0	9	9	-11
O=C(O)c1ccccc1-c1ccccc1C(=O)NCc1cccc(C(F)(F)F)c1	2	-4	0	18*	-2	-7
CCS(=O)(=O)c1ncc(Cl)c(C(=O)Nc2ccc(S(=O)(=O)N(C)c3ccccc3)cc2)n1	-9	4	13*	-4	4	25
CSCCC(NC(=O)c1ccco1)C(=O)NCCc1ccc(Cl)cc1 (stereo not drawn)	/	37*	/	/	1	/
CNc1nc(-c2ccc(S(=O)(=O)N3CCCCC3)cc2)cs1	0	-4	-3	15*	-2	/
COC(=O)c1ccc(NC(=O)Cn2c(-c3nonc3N)nc3ccccc32)cc1	21	7	1	3	8	10
CCOc1ccccc1N1CC(C(=O)N(Cc2nnc(-c3ccccc3Cl)o2)C2CC2)CC1=O (stereo not drawn)	-17	6	0	5	2	0
Cc1ccc(CNC(=O)c2ccc([N+](=O)[O-])o2)cc1	1	-1	1	0	4	6
CO[C@H]1C=CO[C@@]2(C)Oc3c(C)c(O)c4c(O)c(c(C=NN5CCN(C)CC5)c(O)c4c3C2=O)NC(=O)C(C)=CC=C[C@H](C)[C@H](O)[C@@H](C)[C@@H](O)[C@@H](C)[C@H](OC(C)=O)[C@@H]1C	10	6	0	49*!	16	7
COCCN(CCOC)C(=O)c1c[nH]c2ccc(S(=O)(=O)N(C)c3ccc(F)cc3)cc2c1=O	-18	2	1	80*	1	3
COc1ccccc1NC(=O)C(C)OC(=O)CCCOc1ccccc1 (stereo not drawn)	-15	-4	-1	-4	-4	-5
COc1ccc(C(=O)Nc2ccnn2C2CCN(CC3CC=CCC3)CC2)cc1 (stereo not drawn)	/	0	0	16*	1	/
CSCCC(NC(=O)c1ccco1)C(=O)NCc1ccc(F)cc1 (stereo not drawn)	-1	-1	0	-1	0	7
CCc1ccc2c(c1)c1nc(C)sc1n2CC	1	54*	0	5	-3	-6
Cc1ccc(C)n1-c1cccc(C(=O)O)c1	78*	/	0	6	/	27
O=C(Nc1ccc(S(=O)(=O)Nc2cnc3ccccc3n2)cc1)c1cc(F)c(F)cc1Cl	-1	-6	0	22*	4	-8
CC1OC(OCC2OC(Oc3c(-c4ccc(O)cc4)oc4cc(O)cc(O)c4c3=O)C(O)C(O)C2O)C(O)C(O)C1O (stereo not drawn)	0	13	0	+	-3	-2
Cc1ccc(/C=C(\C#N)C(=O)Nc2c(C)cccc2C)s1	5	35*	0	-1	29	0
CN(C)C(=O)Oc1ccc[n+](C)c1	-15	-1	0	74*!	-1	-6
C[C@@H]1CN([C@H](C)CO)C(=O)c2cc(NC(=O)Nc3ccc(C(F)(F)F)cc3)ccc2O[C@H]1CN(C)S(=O)(=O)c1ccc(Cl)cc1	/	0	0	+	3	/
CC1(C)Cc2cccc(OCC(=O)Nc3cc(S(C)(=O)=O)ccc3Cl)c2O1	-10	5	0	-4	1	/
COc1ccccc1N1CCN(C(=O)c2cc3ccccc3[nH]2)CC1	-25	-2	0	-5	-1	-2
SMILES	ZTA DNA inh	CSN deneddyl inh	Bfl-1 A1 inh	LANA-H2B inh	HNF4A DNA FP	EBNA-1 inh
CC1CCN(C(=O)CCNS(=O)(=O)c2ccc(Br)cc2)CC1	-19	0	1	24*	-2	/
CN(C)c1ccc(C(=O)OCC#CCSc2nnc(-c3cccc4ccccc34)o2)cc1	/	-1	-1	-5	-1	/
CCOc1ccc(Oc2ccc(NC(=O)CSc3nncn3C)cc2)cc1	/	4	/	/	-6	/
CCOc1ccc(S(=O)(=O)N(C)c2ccc(OCC(=O)Nc3nc4ccccc4s3)cc2)cc1	-2	0	1	-13	-2	11
CC(=O)c1ccc(NC(=O)N2C3CCC2CC(O)(c2cccnc2)C3)cc1 (stereo not drawn)	-24	0	0	124*	1	-1
COc1ccc2c(c1)CC/C(=C\Nc1ccc3c(c1)OCO3)C2=O	2	15	-3	-13	45*	-2
O=C1c2cccc3c(N4CCCCC4)ccc(c23)C(=O)N1CCO	-17	-70	0	49*	-30	-4
OCCN1CCN(c2ncnc3c2ncn3[C@H]2CN(Cc3ccncc3)C[C@@H](CO)O2)CC1	/	5	/	/	-5	/
COc1cccc(CNC(=O)c2ccccc2-c2ccccc2C(=O)O)c1	7	-1	0	2	-1	-27
CCCCC(CC)COC(=O)CCCCC(=O)OCC(CC)CCCC (stereo not drawn)	-21	-4	-1	46*	2	/
O=C(COc1ccc(/C=N/NC(=O)c2ccccc2Br)cc1)Nc1ccccc1	-1	4	1	-5	-1	-3
Cn1cccc1/C=C1\SC(=S)N(NC(=O)c2ccccc2)C1=O	-12	34	-1	+	86*	-2
COc1ccc(C(C(=O)NCCC(C)C)N(CCO)C(=O)c2snc(C(N)=O)c2N)cc1OC (stereo not drawn)	-11	2	1	2	-1	0
O=c1nc(Nc2ccccc2)sc2ccc([N+](=O)[O-])cc12	-2	43*	-1	-4	-3	9
CC(C)C(N)c1csc(Nc2ccc(S(C)(=O)=O)cc2)n1 (stereo not drawn)	/	-3	/	/	4	/
COc1ccc(NC(=S)N(CCN(C)C)C(C)c2ccncc2)cc1Cl (stereo not drawn)	2	3	0	6	44*	-3
Cc1nc(C2CC(=O)OC23CCCCC3)cs1 (stereo not drawn)	-11	-3	0	-5.5*	5	-9
Clc1ccc(OCCSc2ncccn2)cc1	-7	6	-2	1	-2	-8
Cc1ccc(CNC(=O)/C(C#N)=C/c2ccc(C)s2)cc1	15	2	-2	-2	-1	2
O=C(O)C1CSC(c2ccc3c(c2)OCO3)N1 (stereo not drawn)	-6	1	0	22*	7	2
